# Data taken from ChEMBL document CHEMBL3576866, “Discovery of a Cyclic Boronic Acid β-Lactamase Inhibitor (RPX7009) with Utility vs Class A Serine Carbapenemases” (J Med Chem, 2015).
# Tests used:
# [1] = target: Beta lactamase TEM-1 (Klebsiella pneumoniae) (UniProt Q7B899); test: Inhibition of Klebsiella pneumoniae KP1084 TEM-1 assessed as meropenem MIC at 4 ug/ml by broth microdilution method
# Outline: (§1)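 CLSI broth microdilution (M07-A9, 2012) MIC of the carbapenem against clinical serine carbapenemase-producing strain, tested alone and with the inhibitor held at a fixed 4 μg/mL.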
# Klebsiella aerogenes = test: Inhibition of Enterobacter aerogenes EA1028 OXA-30 assessed as cefepime MIC at 4 ug/ml by broth microdilution method
# Outline: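 CLSI broth microdilution (M07-A9) against clinical strains expressing serine β-lactamases.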
# Klebsiella pneumoniae [2] = test: Inhibition of Klebsiella pneumoniae KP1087 CTX-M-15 assessed as imipenem MIC at 4 ug/ml by broth microdilution method
# Klebsiella pneumoniae [3] = test: Inhibition of Klebsiella pneumoniae KP1004 SHV-11 assessed as ertapenem MIC at 4 ug/ml by broth microdilution method; outline: as §1
# Klebsiella oxytoca [4] = test: Inhibition of Klebsiella oxytoca KX1017 OXA-2 assessed as imipenem MIC at 4 ug/ml by broth microdilution method
# [5] = Inhibition of Escherichia coli recombinant KPC-2 assessed as substrate nitrocefin degradation preincubated for 10 mins followed by substrate addition measured every 10 secs for 10 mins by spectrophotometric analysis
# Outline: (§2)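 β-Lactamases purified from overexpressing recombinant E. coli. Enzyme preincubated with inhibitor at varying concentrations for 10 min at room temperature in 50 mM Na phosphate pH 7.0, 0.1 mg/mL BSA. Then 50 μM nitrocefin (final) added and cleavage read at 490 nm every 10 s for 10 min. Ki derived by the Waley method.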
# [6] = target: T1, Class A carbapenemase (Enterobacter cloacae) (UniProt A7WP95); test: Inhibition of Enterobacter cloacae ECL1058 KPC-3 assessed as biapenem MIC at 4 ug/ml by broth microdilution method
# T1 sequence (whole entry): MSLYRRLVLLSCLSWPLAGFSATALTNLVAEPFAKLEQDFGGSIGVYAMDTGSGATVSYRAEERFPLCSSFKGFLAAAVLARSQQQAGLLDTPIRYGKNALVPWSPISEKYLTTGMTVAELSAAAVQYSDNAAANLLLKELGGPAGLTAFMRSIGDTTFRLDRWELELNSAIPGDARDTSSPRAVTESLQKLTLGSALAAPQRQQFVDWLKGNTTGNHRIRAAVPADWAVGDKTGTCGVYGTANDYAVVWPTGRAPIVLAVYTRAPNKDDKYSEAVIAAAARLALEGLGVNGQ
# Klebsiella pneumoniae [7] = test: Inhibition of Klebsiella pneumoniae KP1087 KPC-2 assessed as ertapenem MIC at 4 ug/ml by broth microdilution method; outline: as §1
# Klebsiella oxytoca [8] = test: Inhibition of Klebsiella oxytoca KX1019 OXA-2 assessed as biapenem MIC at 4 ug/ml by broth microdilution method
# [9] = Volume of distribution in rat at 1000 mg/kg, iv administered as 0.5 hrs infusion by HPLC-MS method; format: ADME, organism-based; conditions: in vivo
# Plasminogen = Plasminogen (Homo sapiens, UniProt P00747); test: Inhibition of plasmin (unknown origin) using H-D-VLK-pNA as substrate preincubated for 10 mins followed by substrate addition measured for 30 mins by spectrophotometric analysis
# Sequence of Plasminogen (P00747 97-580 limits assumed): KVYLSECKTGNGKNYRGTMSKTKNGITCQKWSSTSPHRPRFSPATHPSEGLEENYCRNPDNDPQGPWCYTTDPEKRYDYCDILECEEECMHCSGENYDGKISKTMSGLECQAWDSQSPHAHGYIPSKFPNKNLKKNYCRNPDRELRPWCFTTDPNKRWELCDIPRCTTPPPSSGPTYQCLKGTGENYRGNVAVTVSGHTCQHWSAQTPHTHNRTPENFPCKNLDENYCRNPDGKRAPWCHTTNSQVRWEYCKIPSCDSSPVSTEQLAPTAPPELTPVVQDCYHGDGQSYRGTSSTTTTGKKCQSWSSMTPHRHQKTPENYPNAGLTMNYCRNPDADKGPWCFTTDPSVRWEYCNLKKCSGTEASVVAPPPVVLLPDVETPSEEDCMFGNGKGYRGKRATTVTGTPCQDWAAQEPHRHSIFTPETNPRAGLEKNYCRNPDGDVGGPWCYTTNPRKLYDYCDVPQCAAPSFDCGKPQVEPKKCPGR
# Sequence of Plasminogen (P00747 581-810 limits assumed): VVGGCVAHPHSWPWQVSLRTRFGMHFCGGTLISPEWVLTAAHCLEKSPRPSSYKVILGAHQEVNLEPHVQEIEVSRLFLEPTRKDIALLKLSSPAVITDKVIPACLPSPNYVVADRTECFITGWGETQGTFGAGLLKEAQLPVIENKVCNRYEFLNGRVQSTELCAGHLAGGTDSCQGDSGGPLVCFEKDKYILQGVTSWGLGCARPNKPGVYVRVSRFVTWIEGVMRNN
# Outline: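 Commercial plasmin in 100 mM Tris-HCl, pH 7.5, 100 mM NaCl. Exposed 10 min at 37 °C to varied inhibitor concentrations before H-D-VLK-pNA (listed at 200 μM), then absorbance read over 30 min. Rates were vs a no-treatment control; IC50 is the concentration giving 50% inhibition.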
# [10] = target: Carbapenem-hydrolyzing beta-lactamase KPC (Klebsiella pneumoniae) (UniProt Q9F663); test: Inhibition of Klebsiella pneumoniae KP1083 KPC-3 assessed as imipenem MIC at 4 ug/ml by broth microdilution method
# Sequence of Carbapenem-hydrolyzing beta-lactamase KPC (Klebsiella pneumoniae) (Q9F663 whole entry): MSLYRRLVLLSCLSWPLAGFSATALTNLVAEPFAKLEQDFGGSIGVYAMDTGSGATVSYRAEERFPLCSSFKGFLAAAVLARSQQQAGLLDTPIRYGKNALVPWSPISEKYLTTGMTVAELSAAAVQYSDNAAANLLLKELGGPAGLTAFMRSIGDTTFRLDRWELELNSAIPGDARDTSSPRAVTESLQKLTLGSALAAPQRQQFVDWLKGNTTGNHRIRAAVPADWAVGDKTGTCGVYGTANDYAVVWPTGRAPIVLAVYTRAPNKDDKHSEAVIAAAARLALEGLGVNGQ
# Klebsiella pneumoniae [11] = test: Inhibition of Klebsiella pneumoniae KP1008 KPC-2 assessed as ertapenem MIC at 4 ug/ml by broth microdilution method; outline: as §1
# [12] = AUC (0 to infinity) in rat at 100 mg/kg, iv administered as 0.5 hrs infusion by HPLC-MS method; format: ADME, organism-based; parameters: dose 100 mg/kg, route intravenous, time infinity; conditions: in vivo
# [13] = target: Beta lactamase TEM-1 (Klebsiella pneumoniae) (UniProt Q7B899); test: Inhibition of Klebsiella pneumoniae KP1004 TEM-1 assessed as meropenem MIC at 4 ug/ml by broth microdilution method; outline: as §1
# [14] = target: Carbapenem-hydrolyzing beta-lactamase KPC (Klebsiella oxytoca) (UniProt Q848S6); test: Inhibition of Klebsiella oxytoca KX1019 KPC-2 assessed as biapenem MIC at 4 ug/ml by broth microdilution method
# Sequence of Carbapenem-hydrolyzing beta-lactamase KPC (Klebsiella oxytoca) (Q848S6 whole entry): as the sequence (Q9F663 whole entry) above
# [15] = target: T2, Beta-lactamase SHV-1 (Klebsiella pneumoniae) (UniProt P0AD64); test: Inhibition of Klebsiella pneumoniae KP1083 SHV-1 assessed as biapenem MIC at 4 ug/ml by broth microdilution method; outline: as §1
# T2 sequence (whole entry): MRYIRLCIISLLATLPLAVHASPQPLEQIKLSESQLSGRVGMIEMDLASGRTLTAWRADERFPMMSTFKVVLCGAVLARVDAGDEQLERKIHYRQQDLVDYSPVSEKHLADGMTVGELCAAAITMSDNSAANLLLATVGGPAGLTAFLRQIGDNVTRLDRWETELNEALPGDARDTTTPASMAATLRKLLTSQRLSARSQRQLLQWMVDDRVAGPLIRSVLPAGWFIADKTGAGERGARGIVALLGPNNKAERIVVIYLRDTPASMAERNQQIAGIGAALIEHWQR
# Klebsiella oxytoca [16] = test: Inhibition of Klebsiella oxytoca KX1017 OXA-2 assessed as ertapenem MIC at 4 ug/ml by broth microdilution method
# [17] = Cmax in rat at 1000 mg/kg, iv administered as 0.5 hrs infusion by HPLC-MS method; format: ADME, organism-based; parameters: dose 1000 mg/kg, route intravenous; conditions: in vivo
# [18] = Inhibition of Escherichia coli recombinant P99 assessed as substrate nitrocefin degradation preincubated for 10 mins followed by substrate addition measured every 10 secs for 10 mins by spectrophotometric analysis; outline: as §2
# Prothrombin = Prothrombin (Homo sapiens, UniProt P00734); test: Inhibition of thrombin (unknown origin) using Benz-FVR-AMC as substrate preincubated for 10 mins followed by substrate addition measured for 30 mins by spectrophotometric analysis
# Outline: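 Thrombin, from a commercial source, in 20 mM Tris-HCl, pH 8, 150 mM NaCl, 2.5 mM CaCl2. Preincubated with inhibitor at various concentrations for 10 min at 37 °C. Benz-FVR-AMC (listed at 10 μM) was then added and the signal monitored for 30 min. Rates were relative to untreated; IC50 is the concentration giving 50% inhibition.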
# [19] = AUC (0 to infinity) in rat at 300 mg/kg, iv administered as 0.5 hrs infusion by HPLC-MS method; format: ADME, organism-based; parameters: dose 300 mg/kg, time infinity, route intravenous; conditions: in vivo
# Klebsiella oxytoca [20] = test: Inhibition of Klebsiella oxytoca KX1017 SHV-30 assessed as ertapenem MIC at 4 ug/ml by broth microdilution method
# Klebsiella pneumoniae [21] = test: Inhibition of Klebsiella pneumoniae KP1087 SHV-11 assessed as biapenem MIC at 4 ug/ml by broth microdilution method
# Outline: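 CLSI broth microdilution (M07-A9) against clinical K. pneumoniae strain KP1087 (KPC-2, CTX-M-15, SHV-11, TEM-1); carbapenem MIC (μg/mL) read with the inhibitor held at a fixed 4 μg/mL, alongside carbapenem alone.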
# Sequence of Beta lactamase TEM-1 (Klebsiella pneumoniae) (Q7B899 as listed by the source): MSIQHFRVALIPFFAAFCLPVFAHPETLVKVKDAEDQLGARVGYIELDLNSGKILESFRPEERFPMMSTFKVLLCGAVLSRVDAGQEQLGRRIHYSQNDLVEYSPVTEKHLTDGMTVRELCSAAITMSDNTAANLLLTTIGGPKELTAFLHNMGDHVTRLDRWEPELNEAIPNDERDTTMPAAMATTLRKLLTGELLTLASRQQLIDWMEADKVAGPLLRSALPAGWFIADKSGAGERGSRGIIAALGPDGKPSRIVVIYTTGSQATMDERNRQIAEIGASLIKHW
smiles,measurement,setting,value
O=C(O)C[C@@H]1CC[C@H](NC(=O)Cc2cccs2)B(O)O1 [VABORBACTAM],MIC,[1],0.5 µg/mL
same,MIC,Klebsiella aerogenes,0.5 µg/mL
same,MIC,Klebsiella pneumoniae [2],0.25 µg/mL
same,MIC,Klebsiella pneumoniae [3],≤ 0.06 µg/mL
same,MIC,Klebsiella oxytoca [4],0.13 µg/mL
same,Ki,[5],0.069 µM
same,MIC,[6],< 0.06 µg/mL
same,MIC,Klebsiella pneumoniae [7],2 µg/mL
same,MIC,Klebsiella oxytoca [8],0.25 µg/mL
same,Vd,[9],0.55 L/kg
same,IC50,Plasminogen,> 1000 µM
same,MIC,[10],0.13 µg/mL
same,MIC,Klebsiella pneumoniae [11],≤ 0.06 µg/mL
same,AUC(0-inf),[12],64 µg·h/mL
same,MIC,[13],< 0.06 µg/mL
same,MIC,[14],0.25 µg/mL
same,MIC,[15],< 0.06 µg/mL
same,MIC,Klebsiella oxytoca [16],0.25 µg/mL
same,Cmax,[17],2600 µg/mL
same,Ki,[18],0.053 µM
same,IC50,Prothrombin,> 1000 µM
same,AUC(0-inf),[19],239 µg·h/mL
same,MIC,Klebsiella oxytoca [20],0.25 µg/mL
same,MIC,Klebsiella pneumoniae [21],0.25 µg/mL
